# Dynein cargo inh – blocks dynein driven cargo transport along microtubules | 3617.4 mouse cells, GR-EGFP nuclear translocation imaging; test concentration mostly 20 µM; stimulated with dexamethasone, 1 µM; stronger effect = lower value | z-score, hits read low | hit rate 0.47% among 220,000;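 active = plate z-score of nuclear minus cytoplasmic receptor signal below a set negative limit, without overly bright fluorescence or cell loss, cut at about -3.5 in these data, passing the limit was not always enough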;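 also: z-score of nuclear minus cytoplasmic ring GR-EGFP intensity difference per well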
#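 Also added: dexamethasone, 1.0 µM final. Medium: tet-free, stripped-serum medium. Detection: fixed, Hoechst-stained cells imaged at 10x for EGFP. Read-out: nuclear-to-cytoplasmic GR-EGFP distribution per well. Times: induction 48 h, compound 1 h, agonist 30 min.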
# DTT redox prof – compounds producing H2O2 with reducing agent – biochemical, NIH compound library profiling, artefact control for MLSCN library redox annotation, primary screen; DTT-dependent redox cycling H2O2, phenol red/HRP absorbance; 100% = 100 µM peroxide control, 0% = buffer; activation, % at 10 µM; hit rate 0.03% among 200,000;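 active = activation of at least 50% relative to the plate's high and low controls in the primary single-dose screen; inactive = activation below 50%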;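 also: compound incubated with DTT at 0.8 mM final as the reducing agent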
# ROMK primary – human ROMK K+ channel modulation, primary screen. P48048. AID 1918. Tet-inducible ROMK, thallium flux fluorescence; actives lie on both sides. B-score at 10 µM. hit rate 2% among 130,000;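 active = signal ratio slope over the read window, or its plate-corrected B-score, at least 3 SD from the plate mean, either direction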;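 also: B-score of the F/F0 ratio slope over 7 to 12 s after thallium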
# Cl transport mod – modulators of human KCC2 chloride dependent transport | Q9H2X9 | AID 1456 | B-score of Tl+ flux slope (higher = more flux/activation; lower = inhibition) at 10 µM | KCC2 cells, thallium flux FluoZin-2 fluorescence | hit rate 2.2% among 190,000;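 active = thallium flux slope and its plate-corrected score both differing from the plate sample mean at a set confidence after two filtering rounds, in either direction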;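 also: slope of fluorescence scaled to starting intensity during 10 to 20 s after thallium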
# Autophagy HCS – autophagy modulation, high-content screen; hit rate 0.98% among 190,000; MEF GFP-LC3 puncta imaging; test concentration mostly 10 µM; calls only at 10 µM (by protocol);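 active = percentage of spot-positive cells more than 3 SD above its plate mean, without a fluorescence outlier flag or 80% toxicity; inconclusive = no clear call, values can overlap the other calls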;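 also: spot-positive cell cutoff set from DMSO-treated cells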
# ROMK hit retest – confirmation of human ROMK potassium channel modulators | shares compounds with ROMK primary | AID 1917 | ROMK thallium flux, fluorescence ratio; stronger effect = lower value | normalized thallium flux (F/F0 slope) at 10 µM | hit rate 54% among 3,000;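 active = Flux at 10 µM at least 3 SD below or above vehicle control mean in one or both replicates; inconclusive = no clear call, values can overlap the other calls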
# Numbers without * were called inactive; i = inactive; u = inconclusive; x = no result shown; + = active, no number. The list is not random: actives were taken first. Their share in the collection is about 4.1%.
SMILES,Dynein cargo inh,DTT redox prof,ROMK primary,Cl transport mod,Autophagy HCS,ROMK hit retest
Cc1cc(=O)oc2cc(OCC(=O)Nc3ccc(S(=O)(=O)N(C)C)cc3)ccc12,0.938,x,x,x,x,x
CC(=O)Nc1ccc(OCCOc2ccc(/C=C3/C(=N)N4C=CSC4=NC3=O)cc2)cc1,0.545,0.4,4.12*,-0.585,i,u
Nc1c(C(=O)Nc2ccccc2)sc2nc3c(c(-c4ccco4)c12)CCC3,3.41,1.4,x,0.222,i,x
O=c1[nH]c(Nc2ccccc2)cc2ccccc12,-0.804,-1.0,-3.27*,x,i,0.0645*
CNS(=O)(=O)c1ccc(NC(=O)c2ccccn2)cc1,-0.603,-0.1,-0.261,-0.558,i,x
COC(=O)C1=NN(C(=O)c2ccccc2)C(C)(O)C1 (stereo unspecified),0.59,-0.1,1.61,x,i,x
O=C(Nc1cccc(-c2cn3cccnc3n2)c1)c1ccc2c(c1)OCO2,-1.78,2.0,x,0.0304,i,0.0795
COc1ccc(/C=N/NC(=S)Nc2cccc(C(=O)O)c2)cc1,-0.804,0.4,0.00121,-0.152,i,x
COc1ccc(Sc2nc(-c3ccccn3)ncc2OC)cc1,1.28,-2.1,-0.0828,-0.42,i,x
O=C1NC(Cc2c[nH]c3ccccc23)C(=O)N1CCOc1ccc(F)cc1 (stereo unspecified),0.0103,1.6,x,-0.936,i,x
Cc1ccccc1NC(=S)N(CCCN1CCC(C)CC1)Cc1ccco1,0.493,-0.2,-2.52*,0.415,i,0.0655*
O=C(Cn1nc(Cc2cccnc2)c2ccccc2c1=O)Nc1ccccc1F,1.03,x,-0.106,0.17,x,x
CN(C(=O)COC(=O)/C=C/c1ccc2ccccc2n1)C1CCS(=O)(=O)C1 (stereo unspecified),-1.09,-0.2,-0.273,-2.32,i,x
Cc1cccc(C(=O)NNC(=O)c2ccc(-c3ccccc3)cc2)c1,-0.471,1.0,x,x,i,x
COc1cc(C2NC(=O)NC(c3ccccc3)=C2C(C)=O)cc([N+](=O)[O-])c1O (stereo unspecified),-0.302,-0.7,-0.0154,-0.33,i,x
COc1ccccc1C(=O)Oc1ccc2c(c1)O/C(=C\c1ccncc1)C2=O,0.887,0.6,x,-0.267,i,0.061*
CCCCN1C(=O)/C(=C/C=C2\SCCN2C)SC1=S,0.115,0.5,-3.35*,0.333,i,0.0522*
Cc1cccc(C2c3[nH]c4ccccc4c3CCN2C(=O)c2nn(C)c(=O)c3ccccc23)n1 (stereo unspecified),2.3,-1.4,-3.98*,-0.123,i,0.066*
CCCCNC(=S)N(C)/N=C/c1c(F)c(F)c(F)c(F)c1F,1.19,-0.4,-0.852,0.235,i,x
CC(=O)Cn1cnc2c(sc3nc(C)cc(C)c32)c1=O,-0.38,x,-1.39,1.05,x,x
COc1ccc([N+](=O)[O-])cc1NC(=O)CSCc1ccc(Br)cc1,-0.549,-0.5,-1.12,-0.547,i,x
CC1CCCN(C(=O)C2CCCN(S(=O)(=O)c3cccc4nsnc34)C2)C1 (stereo unspecified),-0.271,0.1,-0.154,x,i,x
OCC[C@@H]1C[C@@H](O)[C@H](O)[C@]2(CCCCO2)O1,0.481,0.4,0.531,0.417,i,x
CCc1ccc(-n2c(SCC(=O)Nc3cccc(S(=O)(=O)NC4=NCCCCC4)c3)nc3ccccc3c2=O)cc1,0.268,0.0,-2.68*,1.28,i,u
Cc1cccc(NC(=O)c2cc([N+](=O)[O-])ccc2NCC2CCCO2)n1 (stereo unspecified),-0.839,-0.6,-2.16,-0.867,i,x
SMILES,Dynein cargo inh,DTT redox prof,ROMK primary,Cl transport mod,Autophagy HCS,ROMK hit retest
COC(=O)c1ccc(NC(=S)NNC(=O)c2ccccc2)cc1,-0.937,-0.5,0.935*,0.202,i,0.0816
O=C1NCCn2ccc(=O)cc21,-0.713,x,x,-0.0259,x,x
CC(=O)N1CC=C2C(C#N)=C(N)C(C#N)(C#N)C(CCc3ccccc3)C2C1 (stereo unspecified),1.12,0.9,-2.68*,-0.464,i,0.0617*
Cc1nc2sc3c(c2c(=O)[nH]1)CCCCC3,1.11,x,x,-0.598,x,x
CC(=O)c1ccc(N2CCN(C(=O)c3cc4c(-c5ccccc5F)nn(C)c4s3)CC2)cc1,-0.558,-1.9,x,x,i,0.0617*
O=C1N=C(N2CCOCC2)S/C1=C\c1ccc(-c2ccccc2Cl)o1,2.87,1.4,x,i,+,0.0524*
C=CCSC1=NN2CCS(=O)(=O)N=C2S1,-0.294,-0.2,0.293,1.69,i,x
CS(=O)(=O)N1CCC(C(=O)Nc2ccccc2)CC1,0.139,0.1,-0.107,x,i,x
C/C(O)=C\c1nc2ccccc2oc1=O,1.18,0.4,x,0.936,i,0.0738
CCNC(=O)c1ccccc1NC(=O)c1cccc(S(=O)(=O)N2CCC(C)CC2)c1,0.506,1.7,x,-0.497,i,0.0719
CCCn1c(=O)c2c(C(=O)OCC)cc(-c3ccco3)nc2n(CCC)c1=O,-2.99,0.2,-3.82*,-2.1,i,0.0635*
CCOC(=O)CS(=O)(=O)c1nc(-c2ccccc2)cc(C(F)(F)F)n1,2.1,0.1,-4.52*,-0.182,i,0.0593*
CCc1cccc(N(C(=O)c2csnn2)C(C(=O)NC(C)(C)C)c2ccccn2)c1 (stereo unspecified),-0.302,-1.1,-1.04,x,i,x
O=[N+]([O-])c1ccc2c(c1)nc1n2CCN(c2ccccc2)C1,-0.892,x,x,0.35,x,0.0724
COc1cccc(-c2cc(C(=O)Nc3cccnc3)no2)c1,-0.0418,0.1,5.87*,x,i,0.0888
CCCCC(=O)NNC(=S)NC(=O)c1ccc([N+](=O)[O-])cc1,-0.217,1.1,-0.0511,2.43,i,x
CO/N=C\CC(=O)Nc1ccc(Cl)c(Cl)c1,-0.761,0.1,4.71*,0.00627,i,0.0819
COC(=O)CSc1nc(C)cc(C(F)(F)F)c1C#N,-0.393,-7.8,x,0.206,i,0.0733
CCOc1cc(CNc2ncn[nH]2)ccc1OCC(=O)NC(C)(C)C,-0.407,-0.4,1.31,0.627,i,x
CC(C)NC(=S)N=Nc1c(O)[nH]c2ccc([N+](=O)[O-])cc12,0.243,-1.8,0.926,2.02,i,x
CCOC(=O)N/N=C/c1cc(C)n(-c2cccc3ccccc23)c1C,0.492,-0.5,x,-2.19,i,x
Cc1ccc(SC(C)c2nc(-c3ccncc3)no2)cc1 (stereo unspecified),-0.723,0.6,-3.1*,-0.591,i,0.0665*
Cc1ccc(NC(=S)NNC(=O)c2ccccc2O)c(C)c1,-0.863,0.6,2.88*,2.55,i,0.0635*
c1ccc(-n2cc(CNCCc3cscn3)c(-c3ccc4c(c3)OCO4)n2)cc1,-0.737,-0.8,-3.1*,1.29,i,0.0504*
CCOC(=O)C1=C(Cc2ccc(C)cc2)C(=O)c2ccccc2C1=O,-0.511,0.5,-5.08*,0.0102,i,0.0542*
c1coc(CNc2ncnc3sc4c(c23)CCCCC4)c1,-0.611,-5.9,x,-0.774,i,0.0619*

# Screening results from PubChem.
